In ChEMBL document CHEMBL1144463, “Rapid bactericidal activity of daptomycin against methicillin-resistant and methicillin-susceptible Staphylococcus aureus peritonitis in mice as measured with bioluminescent bacteria” (2007):
Values after ≈ are worked out from the molar mass of the structure shown.

Columns and labels:
Assay type in all cases: functional
Staphylococcus aureus [1] = test: Antimicrobial activity against bioluminescent methicillin-susceptible Staphylococcus aureus Xen29
Procedure, shortened: (§1)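 MIC by broth microdilution following CLSI guidelines against bioluminescent lux-carrying strains (Xen-1 plasmid-borne lux, Xen-29 chromosomal lux), grown overnight in Mueller-Hinton broth at 37°C.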

Staphylococcus aureus [2] = test: Antibacterial activity against methicillin-resistant Staphylococcus aureus Xen1 infected nonneutropenic CD1 mouse assessed as mouse survival at 50 mg/kg, sc after 7 days; conditions: 168 h, route subcutaneous
Procedure, shortened: (§2)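 Healthy female CD-1 mice (20–25 g) were infected i.p. with a lethal dose of lux strain (2 × 10^7 to 5 × 10^8 CFU/mouse) from an overnight Mueller-Hinton culture suspended in 6% hog gastric mucin. A single s.c. dose was given 1 h post-inoculation. Survival was recorded daily for 7 days, n=5/group.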

Staphylococcus aureus [3] = test: Antibacterial activity against methicillin-resistant Staphylococcus aureus Xen1 infected neutropenic CD1 mouse assessed as mortality at 50 mg/kg, sc after 7 days; conditions: 168 h, route subcutaneous
Procedure, shortened: (§3)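 Female CD-1 mice (20–25 g) were made neutropenic with cyclophosphamide i.p. at 150 mg/kg 4 days and 100 mg/kg 1 day before infection. They were infected i.p. with a lethal dose of lux strain (2 × 10^7 to 5 × 10^8 CFU/mouse) suspended in 6% hog gastric mucin. A single s.c. or gavage dose was given 1 h later. Survivors were counted daily for 7 days, n=5/group.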

Staphylococcus aureus [4] = test: Antibacterial activity against methicillin-resistant Staphylococcus aureus Xen1 infected neutropenic CD1 mouse assessed as mouse survival at 50 mg/kg, sc after 24 hrs; conditions: route subcutaneous; procedure, shortened: as §3
Staphylococcus aureus [5] = test: Reduction in bioluminescent methicillin-sensitive Staphylococcus aureus Xen29 in neutropenic CD1 mouse with peritonitis at 50 mg/kg, sc after 3 hrs relative to control; set-up: scale not given: the % may be the effect or the level left; conditions: route subcutaneous
Procedure, shortened: (§4)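 Cyclophosphamide-neutropenic female CD-1 mice (150 mg/kg i.p. day −4, 100 mg/kg day −1) were infected i.p. with a lethal inoculum in 6% mucin. A single s.c. or gavage dose was given 1 h later. Mice were anesthetized and imaged hourly to 5 h. Region-of-interest total flux (photons/s/cm2) was averaged over 5 mice. Percent reduction is relative to time-matched saline (10 ml/kg s.c.) controls.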

Staphylococcus aureus [6] = test: Reduction in bioluminescent methicillin-resistant Staphylococcus aureus with peritonitis Xen1 in immunocompetent CD1 mouse at 50 mg/kg, sc after 3 hrs relative to control; set-up: scale not given: the % may be the effect or the level left; conditions: route subcutaneous
Procedure, shortened: (§5)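 Peritonitis in healthy female CD-1 mice: lethal i.p. inoculum in 6% mucin, single s.c. dose 1 h later. Mice were anesthetized hourly (isoflurane inhalation or pentobarbital 60 mg/kg i.p.) and imaged ventral side up for 1–5 min. Total flux (photons/s/cm2) was taken over the infected-site region of interest and averaged over 5 mice. Percent reduction is versus saline-treated (10 ml/kg s.c.) controls at the same time point.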

Staphylococcus aureus [7] = test: Reduction in bioluminescent methicillin-sensitive Staphylococcus aureus Xen29 in immunocompetent CD1 mouse with peritonitis at 50 mg/kg, sc relative to control; set-up: scale not given: the % may be the effect or the level left; conditions: route subcutaneous
Procedure, shortened: (§6)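 Peritonitis in healthy female CD-1 mice (n = 5/group): i.p. Xen-29 (2 × 10^7 to 5 × 10^8 CFU) in 6% mucin, then a single s.c. or gavage dose at 1 h. Controls got saline 10 ml/kg s.c. Mice were anesthetized hourly (pentobarbital 60 mg/kg i.p. or isoflurane) and imaged ventral side up for 1–5 min, to 5 h postdosing. Total flux (photons/s/cm2) over the infected region was averaged per group. Percent reduction is versus time-matched saline controls.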

Staphylococcus aureus [8] = test: Reduction in bioluminescent methicillin-resistant Staphylococcus aureus Xen1 in immunocompetent CD1 mouse with peritonitis at 50 mg/kg, sc after 2 hrs relative to control; set-up: scale not given: the % may be the effect or the level left; conditions: route subcutaneous; procedure, shortened: as §5
Staphylococcus aureus [9] = test: Reduction in bioluminescent methicillin-sensitive Staphylococcus aureus Xen29 in neutropenic CD1 mouse with peritonitis at 50 mg/kg, sc after 5 hrs relative to control; set-up: scale not given: the % may be the effect or the level left; conditions: route subcutaneous
Procedure, shortened: (§7)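 Neutropenia was induced with cyclophosphamide 150 mg/kg i.p. at day −4 and 100 mg/kg i.p. at day −1. Mice were then infected i.p. with Xen-29 (2 × 10^7 to 5 × 10^8 CFU) in 6% mucin (n = 5/group) and dosed once, s.c. or by gavage, at 1 h. Luminescence was imaged hourly under anesthesia, 0–5 h postdosing. Mean region-of-interest flux is given as percent reduction versus time-matched saline (10 ml/kg s.c.) controls.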

Staphylococcus aureus [10] = test: Reduction in bioluminescent methicillin-sensitive Staphylococcus aureus Xen29 in immunocompetent CD1 mouse with peritonitis at 50 mg/kg, sc after 5 hrs relative to control; set-up: scale not given: the % may be the effect or the level left; conditions: route subcutaneous; procedure, shortened: as §5
Staphylococcus aureus [11] = test: Reduction in bioluminescent methicillin-resistant Staphylococcus aureus Xen1 in neutropenic CD1 mouse with peritonitis at 50 mg/kg, sc after 2 hrs relative to control; set-up: scale not given: the % may be the effect or the level left; conditions: route subcutaneous; procedure, shortened: as §4
Staphylococcus aureus [12] = test: Reduction in bioluminescent methicillin-sensitive Staphylococcus aureus Xen29 in neutropenic CD1 mouse with peritonitis at 50 mg/kg, sc after 4 hrs relative to control; set-up: scale not given: the % may be the effect or the level left; conditions: route subcutaneous; procedure, shortened: as §7
Staphylococcus aureus [13] = test: Reduction in bioluminescent methicillin-resistant Staphylococcus aureus Xen1 in neutropenic CD1 mouse with peritonitis at 50 mg/kg, sc after 5 hrs relative to control; set-up: scale not given: the % may be the effect or the level left; conditions: route subcutaneous; procedure, shortened: as §4
Staphylococcus aureus [14] = test: Antibacterial activity against methicillin-susceptible Staphylococcus aureus Xen29 infected neutropenic CD1 mouse assessed as mouse survival at 50 mg/kg, sc after 24 hrs; conditions: route subcutaneous; procedure, shortened: as §3
Staphylococcus aureus [15] = test: Antimicrobial activity against bioluminescent methicillin-resistant Staphylococcus aureus Xen1; procedure, shortened: as §1
Staphylococcus aureus [16] = test: Reduction in bioluminescent methicillin-sensitive Staphylococcus aureus Xen29 in neutropenic CD1 mouse with peritonitis at 50 mg/kg, sc after 2 hrs relative to control; set-up: scale not given: the % may be the effect or the level left; conditions: route subcutaneous; procedure, shortened: as §7
Staphylococcus aureus [17] = test: Reduction in bioluminescent methicillin-sensitive Staphylococcus aureus Xen29 in immunocompetent CD1 mouse with peritonitis at 50 mg/kg, sc after 3 hrs relative to control; set-up: scale not given: the % may be the effect or the level left; conditions: route subcutaneous; procedure, shortened: as §6
Staphylococcus aureus [18] = test: Reduction in bioluminescent methicillin-sensitive Staphylococcus aureus Xen29 in immunocompetent CD1 mouse with peritonitis at 50 mg/kg, sc after 4 hrs relative to control; set-up: scale not given: the % may be the effect or the level left; conditions: route subcutaneous; procedure, shortened: as §6
Staphylococcus aureus [19] = test: Antibacterial activity against methicillin-susceptible Staphylococcus aureus Xen29 infected neutropenic CD1 mouse assessed as mortality at 50 mg/kg, sc after 7 days; conditions: 168 h, route subcutaneous; procedure, shortened: as §3
Staphylococcus aureus [20] = test: Antibacterial activity against methicillin-susceptible Staphylococcus aureus Xen29 infected nonneutropenic CD1 mouse assessed as mouse survival at 50 mg/kg, sc after 7 days; conditions: 168 h, route subcutaneous; procedure, shortened: as §2
Staphylococcus aureus [21] = test: Antibacterial activity against methicillin-susceptible Staphylococcus aureus Xen29 infected neutropenic CD1 mouse assessed as mortality at 100 mg/kg, po after 4 days; procedure, shortened: as §3
Staphylococcus aureus [22] = test: Reduction in bioluminescent methicillin-resistant Staphylococcus aureus Xen1 in neutropenic CD1 mouse with peritonitis at 100 mg/kg, po after 2 hrs relative to control; set-up: scale not given: the % may be the effect or the level left; procedure, shortened: as §4
Staphylococcus aureus [23] = test: Reduction in bioluminescent methicillin-sensitive Staphylococcus aureus Xen29 in neutropenic CD1 mouse with peritonitis at 100 mg/kg, po after 3 hrs relative to control; set-up: scale not given: the % may be the effect or the level left; procedure, shortened: as §7
Staphylococcus aureus [24] = test: Reduction in bioluminescent methicillin-sensitive Staphylococcus aureus Xen29 in immunocompetent CD1 mouse with peritonitis at 100 mg/kg, po after 4 hrs relative to control; set-up: scale not given: the % may be the effect or the level left; procedure, shortened: as §6
Staphylococcus aureus [25] = test: Reduction in bioluminescent methicillin-resistant Staphylococcus aureus Xen1 in neutropenic CD1 mouse with peritonitis at 100 mg/kg, po after 5 hrs relative to control; set-up: scale not given: the % may be the effect or the level left; procedure, shortened: as §4
Staphylococcus aureus [26] = test: Antibacterial activity against methicillin-resistant Staphylococcus aureus Xen1 infected neutropenic CD1 mouse assessed as mortality at 100 mg/kg, po after 4 days; procedure, shortened: as §3
Staphylococcus aureus [27] = test: Reduction in bioluminescent methicillin-sensitive Staphylococcus aureus Xen29 in immunocompetent CD1 mouse with peritonitis at 100 mg/kg, po after 5 hrs relative to control; set-up: scale not given: the % may be the effect or the level left; procedure, shortened: as §6
Staphylococcus aureus [28] = test: Reduction in bioluminescent methicillin-sensitive Staphylococcus aureus Xen29 in neutropenic CD1 mouse with peritonitis at 100 mg/kg, po after 5 hrs relative to control; set-up: scale not given: the % may be the effect or the level left; procedure, shortened: as §7
Staphylococcus aureus [29] = test: Reduction in bioluminescent methicillin-resistant Staphylococcus aureus Xen1 in neutropenic CD1 mouse with peritonitis at 100 mg/kg, po after 3 hrs relative to control; set-up: scale not given: the % may be the effect or the level left; procedure, shortened: as §4
Staphylococcus aureus [30] = test: Reduction in bioluminescent methicillin-sensitive Staphylococcus aureus Xen29 in immunocompetent CD1 mouse with peritonitis at 100 mg/kg, po after 3 hrs relative to control; set-up: scale not given: the % may be the effect or the level left; procedure, shortened: as §6
Staphylococcus aureus [31] = test: Antibacterial activity against methicillin-resistant Staphylococcus aureus Xen1 infected neutropenic CD1 mouse assessed as mortality at 100 mg/kg, po within 24 hrs; conditions: Xen1, 24 h; procedure, shortened: as §3
Staphylococcus aureus [32] = test: Antibacterial activity against methicillin-susceptible Staphylococcus aureus Xen29 infected neutropenic CD1 mouse assessed as mortality at 100 mg/kg, po within 24 hrs; conditions: Xen29, 24 h; procedure, shortened: as §3
Staphylococcus aureus [33] = test: Reduction in bioluminescent methicillin-sensitive Staphylococcus aureus Xen29 in neutropenic CD1 mouse with peritonitis at 100 mg/kg, po after 4 hrs relative to control; set-up: scale not given: the % may be the effect or the level left; procedure, shortened: as §7

`CCCCCCCCCC(=O)N[C@@H](Cc1c[nH]c2ccccc12)C(=O)N[C@H](CC(N)=O)C(=O)N[C@@H](CC(=O)O)C(=O)N[C@@H]1C(=O)NCC(=O)N[C@@H](CCCN)C(=O)N[C@@H](CC(=O)O)C(=O)N[C@H](C)C(=O)N[C@@H](CC(=O)O)C(=O)NCC(=O)N[C@H](CO)C(=O)N[C@@H]([C@H](C)CC(=O)O)C(=O)N[C@@H](CC(=O)c2ccccc2N)C(=O)O[C@@H]1C` showed an MIC (Staphylococcus aureus [1]) of 1 µg/mL (≈ 0.617 µM), a survival at 50 mg/kg (Staphylococcus aureus [2]) of 100% and a survival at 50 mg/kg (Staphylococcus aureus [3]) of 40%. It also gave a survival at 50 mg/kg (Staphylococcus aureus [4]) of 100%, an Activity (Staphylococcus aureus [5]) of 98% and an Activity (Staphylococcus aureus [6]) of 97%. The Activity (Staphylococcus aureus [7]) was 90%, the Activity (Staphylococcus aureus [8]) was 89% and the Activity (Staphylococcus aureus [9]) was > 99.7%. It also gave an Activity (Staphylococcus aureus [10]) of 99%, an Activity (Staphylococcus aureus [11]) of 93% and an Activity (Staphylococcus aureus [12]) of 99.4%. For the same compound, the Activity (Staphylococcus aureus [13]) was 99.9%, the survival at 50 mg/kg (Staphylococcus aureus [14]) was 100% and the MIC (Staphylococcus aureus [15]) was 0.5 µg/mL (≈ 0.309 µM). For the same compound, the Activity (Staphylococcus aureus [16]) was 92%, the Activity (Staphylococcus aureus [17]) was 96% and the Activity (Staphylococcus aureus [18]) was 98%. It also gave a survival at 50 mg/kg (Staphylococcus aureus [19]) of 40% and a survival at 50 mg/kg (Staphylococcus aureus [20]) of 100%.
`CC(=O)NC[C@H]1CN(c2ccc(N3CCOCC3)c(F)c2)C(=O)O1` [LINEZOLID] gave an MIC (Staphylococcus aureus [1]) of 1 µg/mL (≈ 2.96 µM), an Activity (Staphylococcus aureus [21]) of 100% and an Activity (Staphylococcus aureus [22]) of 91%. It also gave an Activity (Staphylococcus aureus [23]) of 68%, an Activity (Staphylococcus aureus [24]) of 85% and an Activity (Staphylococcus aureus [25]) of 99.2%. For the same compound, the Activity (Staphylococcus aureus [26]) was 100%, the Activity (Staphylococcus aureus [27]) was 90% and the Activity (Staphylococcus aureus [28]) was 96.6%. It also gave an MIC (Staphylococcus aureus [15]) of 0.5 µg/mL (≈ 1.48 µM), an Activity (Staphylococcus aureus [29]) of 98% and an Activity (Staphylococcus aureus [30]) of 59%. For the same compound, the survival at 100 mg/kg (Staphylococcus aureus [31]) was 100%, the survival at 100 mg/kg (Staphylococcus aureus [32]) was 100% and the Activity (Staphylococcus aureus [33]) was 89%.
